# Active and inactive are the calls of the source. The calls are words filed in the database; no cut-off is given here.
# Legend:
# [1] = Drug uptake in human MCF7 cells at 1 uM after 10 mins by HPLC analysis; format: ADME, cell-based; settings: mcf7, 10 min
# In short: (§1)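 MCF7 cells were given 1 µM compound in medium with 10% FBS for 10 or 30 min. Cells and medium were extracted separately with chloroform/methanol (3:1, v/v) and analysed by HPLC. Mean ± SEM, n = 3.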
# MCF7 [2] = assay: Induction of apoptosis in human MCF7 cells assessed as early apoptotic cells at 1 uM after 24 hrs by Annexin V-FITC/propidium iodide-staining based flow cytometry (reference value: 1.74%); format: functional
# MCF7 [3] = assay: Induction of apoptosis in human MCF7 cells assessed as necrotic cells at 1 uM after 24 hrs by Annexin V-FITC/propidium iodide-staining based flow cytometry (reference value: 0.031%); format: functional
# MCF7 [4] = assay: Induction of apoptosis in human MCF7 cells xenografted in BALB/c nude mouse at 10 mg/kg, ip administered every other day by TUNEL assay; format: functional, organism-based
# In short: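 Apoptosis in MCF7 orthotopic tumor sections from nude mice given 10 mg/kg i.p. was scored by TUNEL staining.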
# [5] = MRT in Sprague-Dawley rat at 20 mg/kg, ip by HPLC analysis; format: ADME, organism-based; settings: in vivo
# In short: (§2)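 Male Sprague-Dawley rats (180−220 g), 4 per group, dosed at 5 mg/kg i.v., 20 mg/kg i.p. or 20 mg/kg p.o. Parameters given as mean ± SD (n = 4).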
# [6] = AUC in Sprague-Dawley rat at 20 mg/kg, po measured up to 48 hrs post administration by HPLC analysis; format: ADME, organism-based; design: time < 48 hr, dose 20 mg/kg, route oral; settings: in vivo; in short: as §2
# [7] = AUC in Sprague-Dawley rat at 5 mg/kg, iv measured up to 48 hrs post administration by HPLC analysis; format: ADME, organism-based; design: dose 5 mg/kg, time < 48 hr, route intravenous; settings: in vivo; in short: as §2
# [8] = biological target: T1, Vitamin D3 receptor (Homo sapiens) (UniProt P11473); assay: Transactivation of human GAL4-fused VRD expressed in HEK293 cells co-transfected with human RXRalpha/VDRE after 24 hrs by dual luciferase reporter gene assay; format: cell-based
# T1 sequence (whole entry): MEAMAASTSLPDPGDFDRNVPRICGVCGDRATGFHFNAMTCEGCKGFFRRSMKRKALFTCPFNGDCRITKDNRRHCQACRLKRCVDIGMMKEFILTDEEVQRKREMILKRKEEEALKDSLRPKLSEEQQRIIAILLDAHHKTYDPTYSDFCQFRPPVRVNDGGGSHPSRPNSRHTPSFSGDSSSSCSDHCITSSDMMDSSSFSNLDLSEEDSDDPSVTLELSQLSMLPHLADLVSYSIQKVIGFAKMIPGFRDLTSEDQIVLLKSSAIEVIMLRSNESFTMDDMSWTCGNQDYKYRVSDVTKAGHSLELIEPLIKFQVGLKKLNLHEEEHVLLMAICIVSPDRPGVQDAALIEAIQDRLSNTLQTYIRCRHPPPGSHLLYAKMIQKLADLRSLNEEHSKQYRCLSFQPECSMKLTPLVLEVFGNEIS
# [9] = Half life in Sprague-Dawley rat at 20 mg/kg, ip by HPLC analysis; format: ADME, organism-based; settings: in vivo; in short: as §2
# HepG2 [10] = assay: Induction of cell cycle arrest in human HepG2 cells at 1 uM after 24 hrs by propidium iodide-staining based flow cytometry; format: functional
# HepG2 [11] = assay: Antiproliferative activity against human HepG2 cells after 48 hrs by MTT assay; format: functional, cell-based; settings: HepG2, 48 h
# Mus musculus [12] = assay: Hypercalcemic effect in ICR mouse at 0.5 to 5 mg/kg/day, ip administered for 7 days measured on day 8 post-dose by MTB-based assay relative to control; format: ADME, organism-based; settings: in vivo, 168 h
# In short: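 Mice were dosed i.p. over a 7-day period and serum calcium was then measured. Each dose level was compared with a vehicle-treated control group (saline cited as the comparator). Data are mean ± SEM, n = 6 per group. Significance versus vehicle was reported at p < 0.05, 0.01 and 0.001.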
# [13] = MRT in Sprague-Dawley rat at 5 mg/kg, iv by HPLC analysis; format: ADME, organism-based; settings: in vivo; in short: as §2
# L02 = assay: Antiproliferative activity against human L02 cells after 48 hrs by MTT assay; format: cell-based; settings: L02, 48 h
# [14] = Clearance in Sprague-Dawley rat at 5 mg/kg, iv measured up to 48 hrs post administration by HPLC analysis; format: ADME, organism-based; settings: in vivo; in short: as §2
# MCF7 [15] = assay: Induction of cell cycle arrest in human MCF7 cells assessed as accumulation at G0/G1 phase at 1 uM after 24 hrs by propidium iodide-staining based flow cytometry (reference value: 56.03%); format: functional
# [16] = Drug uptake in human MCF7 cells at 1 uM after 30 mins by HPLC analysis; format: ADME, cell-based; settings: mcf7, 0.5 h; in short: as §1
# Vitamin D3 receptor = biological target: T2, Vitamin D3 receptor (Homo sapiens, UniProt P11473); assay: Displacement of fluormone VDR red from human full length VDR after 4 hrs by fluorescence polarization assay
# T2 sequence (P11473 whole entry): T1 sequence (whole entry)
# [17] = Clearance in Sprague-Dawley rat at 20 mg/kg, po by HPLC analysis; format: ADME, organism-based; settings: in vivo; in short: as §2
# PC-3 = assay: Antiproliferative activity against human PC3 cells after 48 hrs by MTT assay; format: functional, cell-based; settings: PC-3, 48 h
# MCF7 [18] = assay: Induction of cell cycle arrest in human MCF7 cells assessed as upregulation of p21 expression at 1 uM after 24 hrs by Western blot analysis; format: functional, cell-based
# In short: (§3)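 p21 and p27 protein levels were measured by Western blot in MCF7 cells treated at 1 µM for 24 h.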
# [19] = MRT in Sprague-Dawley rat at 20 mg/kg, po by HPLC analysis; format: ADME, organism-based; settings: in vivo; in short: as §2
# [20] = Half life in Sprague-Dawley rat at 5 mg/kg, iv by HPLC analysis; format: ADME, organism-based; settings: in vivo; in short: as §2
# MCF7 [21] = assay: Induction of cell cycle arrest in human MCF7 cells assessed as accumulation at G2/M phase at 1 uM after 24 hrs by propidium iodide-staining based flow cytometry (reference value: 12.41%); format: functional
# Mus musculus [22] = assay: Toxicity in BALB/c nude mouse xenografted with human MCF7 cells assessed increase in serum calcium levels at 10 mg/kg, ip administered every other day relative to control; format: organism-based; settings: in vivo
# In short: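 MCF7 cells transplanted orthotopically into the breast of athymic nude mice. Dosing at 10 mg/kg i.p. in vehicle of polyoxyethylated castor oil/ethanol/saline 1:1:18, with vehicle and saline control groups. Body weight, tumor volume and serum calcium followed.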
# MCF7 [23] = assay: Induction of apoptosis in human MCF7 cells assessed as upregulation of Bak mRNA levels at 1 uM after 24 hrs by RT-qPCR analysis; format: functional, cell-based
# [24] = Clearance in Sprague-Dawley rat at 20 mg/kg, ip by HPLC analysis; format: ADME, organism-based; settings: in vivo; in short: as §2
# [25] = Bioavailability in Sprague-Dawley rat at 20 mg/kg, ip measured up to 48 hrs after administration by HPLC analysis; format: ADME, organism-based; settings: in vivo; in short: as §2
# MCF7 [26] = assay: Induction of cell cycle arrest in human MCF7 cells assessed as upregulation of p21 mRNA levels at 1 uM after 24 hrs by RT-qPCR analysis; format: functional, cell-based
# In short: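 p21 and p27 mRNA levels were measured by real-time quantitative PCR in MCF7 cells treated at 1 µM for 24 h.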
# MCF7 [27] = assay: Induction of cell cycle arrest in human MCF7 cells assessed as upregulation of p27 expression at 1 uM after 24 hrs by Western blot analysis; format: functional, cell-based; in short: as §3
# MCF7 [28] = assay: Induction of cell cycle arrest in human MCF7 cells assessed as accumulation at S phase at 1 uM after 24 hrs by propidium iodide-staining based flow cytometry (reference value: 31.55%); format: functional
Structure (SMILES),Drug uptake [1],Activity (MCF7 [2]) [%],Activity (MCF7 [3]) [%],Activity (MCF7 [4]),MRT [5] [h],AUC at 48 h [6] [ng·h/mL],AUC at 48 h [7] [ng·h/mL],Activity [8],half-life [9] [h],Activity (HepG2 [10]),IC50 (HepG2 [11]) [nM],Activity (Mus musculus [12]),MRT [13] [h],IC50 (L02) [nM],clearance [14] [mL/min],Activity (MCF7 [15]) [%],Drug uptake [16],IC50 (Vitamin D3 receptor) [nM],CL/F [17] [mL/min],IC50 (PC-3) [nM],further results
CCn1c(C(=O)NCCCN2CCOCC2)ccc1C(CC)(CC)c1ccc(OCCC(O)(CC)CC)c(C)c1,37.9%,9.72,0.2,Active,17.6,15300,10400,Dose-dependent effect,11.7,Active,1760,Non-Toxic,7.55,2860,8.17,70.41,38.2%,406,21.8,1570,Activity (MCF7 [18]): Active; MRT [19]: 15.9 h; half-life [20]: 4.75 h; Activity (MCF7 [21]): 6.96%; Activity (Mus musculus [22]): Non-Toxic; Activity (MCF7 [23]): Active; CL/F [24]: 13 mL/min; bioavailability [25]: 62.5%; Activity (MCF7 [26]): Active; Activity (MCF7 [27]): Active; Activity (MCF7 [28]): 22.62%
CCN(CC)CCCNC(=O)c1ccc(C(CC)(CC)c2ccc(OCCC(O)(CC)CC)c(C)c2)n1CC,Active,9.59,0.23,Active,9.3,21500,25200,Dose-dependent effect,6.21,Active,150,Non-Toxic,3.85,370,3.5,70.15,Active,296,15.5,40,Activity (MCF7 [18]): Active; MRT [19]: 11 h; half-life [20]: 2.97 h; Activity (MCF7 [21]): 4.72%; Activity (Mus musculus [22]): Non-Toxic; Activity (MCF7 [23]): Active; CL/F [24]: 11.3 mL/min; bioavailability [25]: 30.2%; Activity (MCF7 [26]): Active; Activity (MCF7 [27]): Active; Activity (MCF7 [28]): 25.13%
